Calls of active or inactive are those of the source. The calls are words filed in the database; no cut-off is given here.
Test system: Leishmania donovani
Test: Antileishmanial activity against Leishmania donovani promastigotes after 48 hrs by alamar blue assay
Assay type: functional, organism-based
Procedure, shortened: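 L. donovani promastigotes grown in RPMI 1640 with 10% fetal calf serum at 26 °C. A 3-day-old culture was diluted to 5 × 10⁵ promastigotes/mL. Drug dilutions were made directly in the cell suspension and incubated 48 h at 26 °C.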

Structure (SMILES) | IC50 [µM] | IC90 [µM] | Activity
COc1cccc(C(=O)N/N=C/c2ccc([N+](=O)[O-])s2)c1 | 8.52 | 32.8 | 
Cc1ccc(C(=O)N/N=C/c2ccc([N+](=O)[O-])s2)cc1O | 2.3 | 4.59 | 
CN(C)c1ccc(C(=O)N/N=C/c2ccc([N+](=O)[O-])s2)cc1 |  |  | inactive
O=C(N/N=C/c1ccc([N+](=O)[O-])s1)c1cccc(O)c1 | 2.75 | 7.55 | 
COc1ccc(C(=O)N/N=C/c2ccc([N+](=O)[O-])o2)cc1 | 8.99 | 25.9 | 
O=C(N/N=C/c1ccc([N+](=O)[O-])s1)c1cccc(Cl)c1 | 2.74 | 6.78 | 
Nc1ccc(C(=O)N/N=C/c2ccc([N+](=O)[O-])s2)cc1 | 2.24 | > 34.5 | 
Cc1ccc(C(=O)N/N=C/c2ccc([N+](=O)[O-])o2)cc1 | 11 | 28.6 | 
COc1cc(C(=O)N/N=C/c2ccc([N+](=O)[O-])o2)ccc1C | 8.9 | 52.8 | 
Nc1cc(C(=O)N/N=C/c2ccc([N+](=O)[O-])o2)ccc1O | 27 | 97.5 | 
Cc1ccc(C(=O)N/N=C/c2ccc([N+](=O)[O-])s2)cc1 | 4.49 | 7.95 | 
O=C(N/N=C/c1ccc([N+](=O)[O-])s1)c1ccc(Cl)c(Cl)c1 | 0.41 | 0.87 | 
O=C(N/N=C/c1ccc([N+](=O)[O-])o1)c1ccc(F)c(Cl)c1 | 6.42 | 19.2 | 
O=C(N/N=C/c1ccc([N+](=O)[O-])o1)c1ccc(C(F)(F)F)cc1 | 8.86 | 24.4 | 
O=C(N/N=C/c1ccc([N+](=O)[O-])o1)c1cccc(C(F)(F)F)c1 | 10.4 | 24.1 | 
COc1cc(C(=O)N/N=C/c2ccc([N+](=O)[O-])s2)ccc1C | 2.19 | 4.39 | 
O=C(N/N=C/c1ccc([N+](=O)[O-])o1)c1cccc(Cl)c1 | 7.83 | 24.2 | 
O=C(N/N=C/c1ccc([N+](=O)[O-])s1)c1cccc([N+](=O)[O-])c1 | 2.78 | 14.3 | 
Cc1cccc(C(=O)N/N=C/c2ccc([N+](=O)[O-])s2)c1 | 4.84 | 19 | 
O=C(N/N=C/c1ccc([N+](=O)[O-])o1)c1cccc(O)c1 | 10.2 | 28 | 
COc1ccc(C(=O)N/N=C/c2ccc([N+](=O)[O-])s2)cc1N | 4.69 | 18.3 | 
Nc1ccc(C(=O)N/N=C/c2ccc([N+](=O)[O-])o2)cc1 | 2.66 | 14.6 | 
NS(=O)(=O)c1cc(C(=O)N/N=C/c2ccc([N+](=O)[O-])s2)ccc1Cl | 8.06 | 17.2 | 
COc1ccc(C(=O)N/N=C/c2ccc([N+](=O)[O-])o2)cc1N | 16.4 | 131 | 
O=C(N/N=C/c1ccc([N+](=O)[O-])s1)c1ccc(F)c(F)c1 | 2.15 | 4.92 | 
O=C(N/N=C/c1ccc([N+](=O)[O-])o1)c1ccc(Cl)c(Cl)c1 | 1.68 | 26.9 | 
O=C(N/N=C/c1ccc([N+](=O)[O-])s1)c1ccccc1 | 6.54 | 25.4 | 

Structure (SMILES) | IC50 [µM] | IC90 [µM] | Activity
O=C(N/N=C/c1ccc([N+](=O)[O-])o1)c1ccc(Cl)c([N+](=O)[O-])c1 |  |  | inactive
Cc1cccc(C(=O)N/N=C/c2ccc([N+](=O)[O-])o2)c1 | 19.8 | > 36.6 | 
O=C(N/N=C/c1ccc([N+](=O)[O-])o1)c1ccccc1 | 11.2 | 29.7 | 
O=C(N/N=C/c1ccc([N+](=O)[O-])s1)c1ccc(F)c(Cl)c1 | 1.92 | 4.67 | 
O=C(N/N=C/c1ccc([N+](=O)[O-])s1)c1ccc([N+](=O)[O-])cc1 | 2.81 | 5.31 | 
O=C(N/N=C/c1ccc([N+](=O)[O-])s1)c1ccc(O)cc1 | 0.89 | 4.46 | 
O=C(N/N=C/c1ccc([N+](=O)[O-])o1)c1ccc(Cl)cc1 | 7.83 | 23.8 | 
O=C(N/N=C/c1ccc([N+](=O)[O-])s1)c1cccc(C(F)(F)F)c1 | 3.79 | 6.41 | 
CN(C)c1ccc(C(=O)N/N=C/c2ccc([N+](=O)[O-])o2)cc1 |  |  | inactive
O=C(N/N=C/c1ccc([N+](=O)[O-])s1)c1ccc(C(F)(F)F)cc1 | 0.82 | 1.89 | 
O=C(N/N=C/c1ccc([N+](=O)[O-])o1)c1ccc([N+](=O)[O-])c(O)c1 | 9.9 | 48.9 | 
O=C(N/N=C/c1ccc([N+](=O)[O-])o1)c1ccc(F)c(F)c1 | 9.49 | 25.5 | 
NS(=O)(=O)c1cc(C(=O)N/N=C/c2ccc([N+](=O)[O-])o2)ccc1Cl | 38.5 | 88.5 | 
N=C(N)c1ccc(OCCCCCOc2ccc(C(=N)N)cc2)cc1 [PENTAMIDINE] | 1.06 |  | 
O=C(N/N=C/c1ccc([N+](=O)[O-])s1)c1ccc(Cl)cc1 | 1.26 | 4.84 | 
Cc1ccc(C(=O)N/N=C/c2ccc([N+](=O)[O-])o2)cc1N | 0.62 | 2.88 | 
CN(C)c1cccc(C(=O)N/N=C/c2ccc([N+](=O)[O-])o2)c1 | 7.94 | 24.2 | 
COc1cc(C(=O)N/N=C/c2ccc([N+](=O)[O-])o2)ccc1[N+](=O)[O-] | 7.39 | 20.2 | 
O=C(N/N=C/c1ccc([N+](=O)[O-])o1)c1cccc([N+](=O)[O-])c1 | 9.86 | 26 | 
CN(C)c1cccc(C(=O)N/N=C/c2ccc([N+](=O)[O-])s2)c1 |  |  | inactive
O=C(N/N=C/c1ccc([N+](=O)[O-])o1)c1ccc(O)cc1 [NIFUROXAZIDE] | 2.4 | 17.8 | 
COc1cc(C(=O)N/N=C/c2ccc([N+](=O)[O-])s2)ccc1[N+](=O)[O-] | 2 | 3.91 | 
Cc1ccc(C(=O)N/N=C/c2ccc([N+](=O)[O-])s2)cc1N | 2.24 | 4.7 | 
O=C(N/N=C/c1ccc([N+](=O)[O-])s1)c1ccc([N+](=O)[O-])c(O)c1 | 5.45 | 18.4 | 
COc1cccc(C(=O)N/N=C/c2ccc([N+](=O)[O-])o2)c1 | 10.4 | 26.6 | 
O=C(N/N=C/c1ccc([N+](=O)[O-])o1)c1ccc([N+](=O)[O-])cc1 | 6.57 | 22.4 | 
COc1ccc(C(=O)N/N=C/c2ccc([N+](=O)[O-])s2)cc1 | 7.21 | 26.2 | 
